Results: ChEMBL document CHEMBL3243980, “Structural analogues of L-glutamic Acid gamma-(4-hydroxyanilide) and gamma-(3,4-dihydroxyanilde) as potential agents against melanoma” (1979)

Tested on: B16
Test: Cytotoxicity against mouse B16 cells after 48 hrs
Assay type: functional
Conditions: B16, 48 h, read-out: ID50 (the source's name)
Outline: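 Moderately pigmented B16 murine melanoma cells grown as monolayers in McCoy's 5A medium plus 10% fetal calf serum, in exponential growth at assay. Drug added 24 h after plating, incubation continued another 48 h. Four dose levels tested in triplicate, generally 0.1–1.0 mM (0.01–0.1 mM for one compound); ID50 reported as mM, SD within ±10% of mean.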

With N[C@@H](CCC(=O)Nc1cccc(O)c1)C(=O)O as the molecule, how does the IC50 read?
Its IC50 is 1000 µM.

Which IC50 does the source give for N[C@@H](CCC(=O)Nc1ccc2c(c1)OCO2)C(=O)O here?
The IC50 was greater than 1000 µM.

Which IC50 does the source give for N[C@@H](CCC(=O)Nc1cc(O)ccc1O)C(=O)O here?
The IC50 was 51 µM.

For NCCCC(=O)Nc1ccc(O)cc1, which IC50 is on record?
The IC50 was greater than 1000 µM.

For N[C@@H](CCC(=O)O)C(=O)Nc1ccc(O)cc1, which IC50 is on record?
Its IC50 is greater than 1000 µM.

For N[C@@H](CCC(=O)Nc1ccc(O)c(O)c1)C(=O)O, which IC50 is on record?
The IC50 was 270 µM.

How did the IC50 turn out when N[C@@H](CC(=O)Nc1ccc(O)cc1)C(=O)O was run?
The IC50 was 310 µM.

For N[C@@H](CCC(=O)Nc1ccc(O)cc1)C(=O)O, which IC50 is on record?
Its IC50 is 100 µM.

How did the IC50 turn out when O=C(O)CCCC(=O)Nc1ccc(O)cc1 was run?
The IC50 was greater than 1000 µM.

With COc1ccc(NC(=O)CC[C@H](N)C(=O)O)cc1 as the molecule, how does the IC50 read?
The IC50 was greater than 1000 µM.

For O=C(CCCC(=O)Nc1ccc(O)cc1)Nc1ccc(O)cc1, which IC50 is on record?
The IC50 was greater than 1000 µM.
